Data on 21 compounds can be found in ChEMBL document CHEMBL4425122, “Discovery of 1-(1H-Pyrazolo[4,3-c]pyridin-6-yl)urea Inhibitors of Extracellular Signal-Regulated Kinase (ERK) for the Treatment of Cancers” (J Med Chem, 2016).

Series [1] addresses Mitogen-activated protein kinase 1 (Homo sapiens, UniProt P28482). Kind of series: Inhibition of human ERK2 preincubated for 15 mins followed by addition of IMAP peptide substrate and ATP measured after 60 mins by IMAP-FP assay. The essentials:
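Final: 0.5 nM hERK2, 900 nM unlabeled + 80 nM labeled peptide, 30 µM ATP; 60 min, quenched with IMAP beads in binding buffer with 24 mM NaCl, read by fluorescence polarization after 60 min.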

Series [2] can be described thus: Inhibition of ERK in human A375SM cells harboring BRAF V600E mutant assessed as inhibition of RSK phosphorylation measured after 4 hrs by mesoscale electrochemiluminescent sandwich assay. Type of series: cell-based. As to conditions: A375-SM. The essentials: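 A375SM (BRAF V600E melanoma) cells, 10,000 per well, treated 4 h; lysed 20 min at 4 °C in Tris/NaCl/EGTA/EDTA/Triton/NaF buffer with protease and phosphatase inhibitors. Lysate captured with biotin anti-RSK1 on streptavidin MSD plate, detected with SULFO-TAG anti-pRSK (pThr359/Ser363) overnight at 4 °C; electrochemiluminescence read. IC50 from 11-point titration.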

A short description of series [3]: Inhibition of ERK human A375 cells assessed as inhibition of RSK phosphorylation measured after 4 hrs by mesoscale electrochemiluminescent sandwich assay. As to conditions: A-375, 4 h.
Series [4] concerns the target Mitogen-activated protein kinase 1 (Mus musculus, UniProt P63085). As to the kind of experiment: Inhibition of mouse ERK2 preincubated for 15 mins followed by addition of IMAP peptide substrate and ATP measured after 60 mins by IMAP-FP assay.
Series [5] deals with Cytochrome P450 3A4 (Homo sapiens, UniProt P08684). As to the kind of experiment: Inhibition of CYP3A4 (unknown origin). The series is classed as ADME.
Chain of Cytochrome P450 3A4 (P08684 whole entry): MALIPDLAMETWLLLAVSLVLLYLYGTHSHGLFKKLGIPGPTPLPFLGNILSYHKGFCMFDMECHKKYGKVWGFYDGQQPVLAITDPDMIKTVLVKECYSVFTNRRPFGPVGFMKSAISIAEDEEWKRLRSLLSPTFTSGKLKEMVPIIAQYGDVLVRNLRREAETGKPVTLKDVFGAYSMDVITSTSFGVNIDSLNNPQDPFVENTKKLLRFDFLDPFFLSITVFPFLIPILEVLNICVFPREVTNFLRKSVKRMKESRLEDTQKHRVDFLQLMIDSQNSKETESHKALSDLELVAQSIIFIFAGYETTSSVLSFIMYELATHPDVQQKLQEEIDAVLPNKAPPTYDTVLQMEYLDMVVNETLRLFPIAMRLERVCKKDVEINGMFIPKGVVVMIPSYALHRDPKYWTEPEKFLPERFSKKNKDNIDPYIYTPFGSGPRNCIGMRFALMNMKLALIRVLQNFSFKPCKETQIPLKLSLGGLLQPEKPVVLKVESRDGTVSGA
Series [6] addresses Voltage-gated inwardly rectifying potassium channel KCNH2 (Homo sapiens, UniProt Q12809). Kind of series: Inhibition of human ERG.
A short description of series [7]: Inhibition of ERK (unknown origin) assessed as inhibition of RSK phosphorylation. Also on record: species or system Homo sapiens.
Series [8] concerns A375-SM. Kind of series: Antiproliferative activity against human A375SM cells harboring BRAF V600E mutant measured after 96 hrs by Cell Titer-Glo assay. The series is classed as functional, cell-based. The essentials:
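Cells in DMEM/10 mM HEPES/10% FBS added after compound, incubated 96 h at 37 °C, 5% CO2; equilibrated 15 min at room temperature, viability by CellTiter-Glo luminescence. IC50 from 10-point, 3-fold titration curves.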

Series [9] is described as follows: Solubility in human FaSSIF at pH 6.5. The series is classed as physicochemical. The essentials:
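Solubility measured in human fasted-state simulated intestinal fluid at pH 6.5.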

The species named for series [10] is Homo sapiens. As to the kind of experiment: Selectivity ratio, ratio of IC50 for human ERK2 to IC50 for MEK1 (unknown origin).
The species entered for series [11] is Homo sapiens. Kind of series: Selectivity ratio, ratio of IC50 for human ERK2 to IC50 for RAF1 (unknown origin).
For series [12], the species on record is Homo sapiens. Kind of series: Selectivity ratio, ratio of IC50 for human ERK2 to IC50 for COT (unknown origin).
The species named for series [13] is Homo sapiens. As to the kind of experiment: Selectivity ratio, ratio of IC50 for human ERK2 to IC50 for BRAF (unknown origin).

Converted amounts (≈) assume the structure as drawn. A value given as a limit tells only on which side of the number the result lay.

Chain of Voltage-gated inwardly rectifying potassium channel KCNH2 (Q12809 whole entry): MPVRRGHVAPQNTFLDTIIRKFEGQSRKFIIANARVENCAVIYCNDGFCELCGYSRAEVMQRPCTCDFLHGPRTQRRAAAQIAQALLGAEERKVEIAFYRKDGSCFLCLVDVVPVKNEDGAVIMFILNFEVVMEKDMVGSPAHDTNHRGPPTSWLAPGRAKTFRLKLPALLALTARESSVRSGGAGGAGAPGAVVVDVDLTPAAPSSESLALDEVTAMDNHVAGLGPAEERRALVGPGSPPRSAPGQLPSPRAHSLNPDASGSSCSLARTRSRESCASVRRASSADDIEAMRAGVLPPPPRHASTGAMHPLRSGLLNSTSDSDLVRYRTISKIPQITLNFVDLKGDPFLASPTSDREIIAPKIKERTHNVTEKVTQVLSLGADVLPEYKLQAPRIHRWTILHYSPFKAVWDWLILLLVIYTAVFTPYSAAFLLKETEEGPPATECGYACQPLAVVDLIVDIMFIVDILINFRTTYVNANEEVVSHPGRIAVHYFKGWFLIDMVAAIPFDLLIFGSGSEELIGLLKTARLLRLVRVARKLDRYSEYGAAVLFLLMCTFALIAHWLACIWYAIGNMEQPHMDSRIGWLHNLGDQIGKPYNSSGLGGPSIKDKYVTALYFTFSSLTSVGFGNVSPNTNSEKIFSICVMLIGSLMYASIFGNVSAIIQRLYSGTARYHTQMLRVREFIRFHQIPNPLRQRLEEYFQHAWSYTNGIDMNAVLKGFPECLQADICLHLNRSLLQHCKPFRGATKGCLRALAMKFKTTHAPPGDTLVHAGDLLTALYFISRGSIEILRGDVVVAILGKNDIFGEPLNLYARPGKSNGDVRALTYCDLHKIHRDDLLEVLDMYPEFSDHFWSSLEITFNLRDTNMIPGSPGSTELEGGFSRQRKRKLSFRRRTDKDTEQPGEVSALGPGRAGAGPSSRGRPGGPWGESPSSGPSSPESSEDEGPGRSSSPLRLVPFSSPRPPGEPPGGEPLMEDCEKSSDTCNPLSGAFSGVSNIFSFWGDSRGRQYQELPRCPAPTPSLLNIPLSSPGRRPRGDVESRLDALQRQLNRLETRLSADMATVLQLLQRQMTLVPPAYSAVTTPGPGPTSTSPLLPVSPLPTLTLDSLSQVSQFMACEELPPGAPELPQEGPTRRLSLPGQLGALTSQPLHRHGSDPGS
Chain of Mitogen-activated protein kinase 1 (Mus musculus, UniProt P63085) (P63085 whole entry): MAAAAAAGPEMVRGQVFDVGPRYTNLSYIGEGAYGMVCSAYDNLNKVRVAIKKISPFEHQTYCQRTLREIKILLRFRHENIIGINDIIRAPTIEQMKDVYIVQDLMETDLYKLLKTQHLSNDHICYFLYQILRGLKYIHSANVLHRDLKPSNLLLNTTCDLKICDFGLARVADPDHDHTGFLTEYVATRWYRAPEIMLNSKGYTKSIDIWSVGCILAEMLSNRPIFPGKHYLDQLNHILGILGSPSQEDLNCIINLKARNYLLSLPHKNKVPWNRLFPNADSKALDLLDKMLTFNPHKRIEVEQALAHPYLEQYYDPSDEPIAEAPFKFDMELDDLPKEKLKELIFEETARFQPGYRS
Chain of Mitogen-activated protein kinase 1 (Homo sapiens, UniProt P28482) (P28482 whole entry): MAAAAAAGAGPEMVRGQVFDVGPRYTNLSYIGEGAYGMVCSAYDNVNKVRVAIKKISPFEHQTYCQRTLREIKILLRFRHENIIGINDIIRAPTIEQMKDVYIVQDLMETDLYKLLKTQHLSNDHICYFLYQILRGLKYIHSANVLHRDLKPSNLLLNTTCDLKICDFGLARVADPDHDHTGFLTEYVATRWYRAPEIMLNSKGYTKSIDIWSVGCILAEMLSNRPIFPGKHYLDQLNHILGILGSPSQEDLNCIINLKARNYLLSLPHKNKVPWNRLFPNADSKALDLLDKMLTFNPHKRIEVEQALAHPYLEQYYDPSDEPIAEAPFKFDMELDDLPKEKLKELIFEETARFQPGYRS

On to `CCCc1n[nH]c2cc(NC(=O)N[C@H](C)c3ccccc3)ncc12`, for which the IC50 in series [1] was determined as 2 nM; in series [2], 350 nM.
In series [1], `Cc1cc(-c2n[nH]c3cc(Nc4ncc(-c5ccccc5)s4)ncc23)ccn1` returned an IC50 greater than 3000 nM.
For the compound `Cc1cc(-c2n[nH]c3cc(NC(=O)N[C@@H](C)c4ccccc4)ncc23)ccn1`, the concentration for half-maximal inhibition (IC50) in [3] amounted to 1800 nM.
As to `C[C@@H](NC(=O)Nc1cc2[nH]nc(-c3ccc(F)cc3)c2cn1)c1ccccc1`, the 50% inhibitory concentration (IC50) worked out at 0.8 nM in series [1] and 360 nM in [2].
As for `C[C@@H](NC(=O)Nc1cc2[nH]nc(C3CC3)c2cn1)c1ccccc1`, in series [2], the IC50 was found to be 550 nM.
`Cc1cc(-c2n[nH]c3cc(NC(=O)OCc4ccccc4)ncc23)ccn1` showed an IC50 in series [4] greater than 3000 nM.
Compound `Cc1cc(-c2n[nH]c3cc(NC(=O)CCc4ccccc4)ncc23)ccn1` returned a half-inhibitory concentration (IC50) in [4] of 420 nM.
Consider `COc1cc(-c2n[nH]c3cc(NC(=O)N[C@H](C)c4ccccc4)ncc23)ccn1`, for which the IC50 was 0.9 nM in series [1] and 300 nM in [2].
Regarding `Cc1cc(-c2n[nH]c3cc(NC(=O)Nc4ccccc4)ncc23)ccn1`, the IC50 in [2] was greater than 10000 nM.
`C[C@@H](NC(=O)Nc1cc2[nH]nc(-c3ccnc(F)c3)c2cn1)c1ccccc1`: the IC50 in series [5] is 29000 nM; in series [6] it was greater than 20000 nM; in [1], 0.3 nM; in series [2] it was 97 nM.
In turn, `Cc1cc(-c2n[nH]c3cc(NC(=O)OCc4ccccc4)ccc23)ccn1` returned a half-maximal inhibitory concentration (IC50) in [4] greater than 3000 nM.
`C[C@@H](NC(=O)Nc1cc2[nH]nc(-c3cnn(C)c3)c2cn1)c1ccccc1`: the IC50 in [5] was 380 nM; in series [6] it was greater than 20000 nM; in [1], 0.3 nM; in series [2], 110 nM.
Compound `Cc1cc(-c2n[nH]c3cc(Nc4nccs4)ncc23)ccn1` returned an IC50 in series [1] of 56 nM.
Regarding `Cc1cc(-c2n[nH]c3cc(NC(=O)N[C@H](C)c4ccccc4)ncc23)cc(C)n1`, the half-inhibitory concentration (IC50) in series [5] was 780 nM; in series [6], greater than 20000 nM; in series [1], 0.3 nM; in [2], 130 nM.
As to `Cc1cc(-c2n[nH]c3cc(NC(=O)N[C@H](C)c4ccccc4)ncc23)cnn1`, the values for the IC50 in series [1] and in series [2] were 0.9 nM and 810 nM, respectively.
With `O=C(Nc1ccc2[nH]nc(-c3ccncc3)c2c1)[C@@H]1CCN(CC(=O)N2CCN(c3ccc(-c4ncccn4)cc3)CC2)C1`, the IC50 in series [7] is 57 nM; in series [8], 39 nM. In [9], this compound displayed a solubility of 38 µM (≈ 22.3 µg/mL).
Turning to `Cc1cc(-c2n[nH]c3cc(NC(=O)NC4CCc5ccccc54)ncc23)ccn1` (centres undefined), the IC50 in series [1] stood at 5 nM; in [2], 750 nM.
In turn, `Cc1cc(-c2n[nH]c3cc(NS(=O)(=O)NCc4ccccc4)ncc23)ccn1` showed a 50% inhibitory concentration (IC50) in series [1] of 2400 nM.
As to `Cc1cc(-c2n[nH]c3cc(NC(=O)NCc4ccccc4)ncc23)ccn1`, the Ratio IC50 in series [10], in [11], in [12] and in series [13] was less than 100 each time. Further, the concentration for half-maximal inhibition (IC50) was 0.9 nM in series [1], 0.2 nM in series [4] and 220 nM in series [2].
Regarding `C[C@@H](NC(=O)Nc1cc2[nH]nc(C3CCCC3)c2cn1)c1ccccc1`, the 50% inhibitory concentration (IC50) in series [1] worked out at 4 nM; in series [2], 810 nM.
Consider `Cc1cc(-c2n[nH]c3cc(NC(=O)NCCc4ccccc4)ncc23)ccn1`, for which the IC50 in [3] came to 110 nM.
